Laboratory results as given in ChEMBL document CHEMBL2146367, “Novel fluorescent ceramide derivatives for probing ceramidase substrate specificity” (Bioorg Med Chem, 2012).
Activity calls are given as the source filed them. The calls are words filed in the database; no cut-off is given here.

Assays:
[1] = target: T1, Acid ceramidase (Homo sapiens) (UniProt Q13510); assay: Activity of human recombinant acid ceramidase expressed in baculovirus infected Sf9 cells assessed as hydrolysis at 80 uM after 150 mins by TLC-based fluorescence imaging in presence of DP-24a
T1 sequence (whole entry): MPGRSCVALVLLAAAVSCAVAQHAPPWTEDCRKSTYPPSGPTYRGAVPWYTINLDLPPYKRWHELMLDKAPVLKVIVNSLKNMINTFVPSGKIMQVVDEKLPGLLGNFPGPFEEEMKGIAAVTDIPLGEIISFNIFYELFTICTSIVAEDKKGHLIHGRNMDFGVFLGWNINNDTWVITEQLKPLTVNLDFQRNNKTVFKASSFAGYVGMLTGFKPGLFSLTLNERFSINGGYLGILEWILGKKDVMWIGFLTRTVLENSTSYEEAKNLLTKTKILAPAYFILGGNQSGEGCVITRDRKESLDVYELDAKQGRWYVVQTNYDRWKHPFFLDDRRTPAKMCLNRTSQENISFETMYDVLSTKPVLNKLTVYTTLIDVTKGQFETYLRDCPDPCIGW
Summary of the method: (§1)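 Inhibition runs used 30 µg/mL aCDase with inhibitor at 50 µM, in pH 4.5 sodium acetate buffer with 200 mM NaCl and 0.1% Triton X-100. Substrate set per compound at 80, 55 or 160 µM; DMSO <5%. Incubated 150 min at 37 °C, then extracted and run on TLC with fluorescence imaging. Activity expressed relative to an inhibitor-free control; mean ± SD of three experiments, with significance by p value.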

[2] = target: Neutral ceramidase (Homo sapiens) (UniProt Q9NR71); assay: Activity of human recombinant neutral ceramidase assessed as hydrolysis at 20 uM after 60 mins by TLC-based fluorescence imaging; set-up: scale not given: the % may be the effect or the level left
Sequence of Neutral ceramidase (Homo sapiens) (Q9NR71 whole entry): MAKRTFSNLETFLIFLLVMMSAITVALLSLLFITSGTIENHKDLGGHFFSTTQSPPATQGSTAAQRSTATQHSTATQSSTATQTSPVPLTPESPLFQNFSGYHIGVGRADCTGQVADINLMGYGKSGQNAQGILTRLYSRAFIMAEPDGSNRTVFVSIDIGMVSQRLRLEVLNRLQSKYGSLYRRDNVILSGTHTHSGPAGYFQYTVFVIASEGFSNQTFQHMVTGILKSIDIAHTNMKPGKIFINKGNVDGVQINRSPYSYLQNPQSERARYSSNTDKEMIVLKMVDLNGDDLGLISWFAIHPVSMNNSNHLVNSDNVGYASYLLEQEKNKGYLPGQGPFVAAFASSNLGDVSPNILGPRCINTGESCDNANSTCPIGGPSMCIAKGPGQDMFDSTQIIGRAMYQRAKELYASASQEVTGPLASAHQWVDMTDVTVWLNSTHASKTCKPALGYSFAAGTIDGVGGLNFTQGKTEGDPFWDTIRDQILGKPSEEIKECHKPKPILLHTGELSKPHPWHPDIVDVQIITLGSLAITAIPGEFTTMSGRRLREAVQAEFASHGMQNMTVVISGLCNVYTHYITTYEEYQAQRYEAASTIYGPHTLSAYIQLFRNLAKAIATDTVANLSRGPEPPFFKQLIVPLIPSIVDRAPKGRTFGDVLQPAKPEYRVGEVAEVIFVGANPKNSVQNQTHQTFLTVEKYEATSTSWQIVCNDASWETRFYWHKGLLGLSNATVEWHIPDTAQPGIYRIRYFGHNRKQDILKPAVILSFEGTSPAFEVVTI
Summary of the method: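 Recombinant human nCDase at 20 ng/mL final, with substrate at 20 µM final, in 200 mM sodium acetate pH 7.0, 200 mM NaCl, 0.1% Triton X-100. Incubated 60 min at 37 °C. Stopped with chloroform/methanol 2:1 and centrifuged 2 min at 10,000 rpm; organic layer run on TLC. Percent hydrolysis from imaged fluorescence of product versus substrate; mean ± SD, n=3.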

[3] = target: T1, Acid ceramidase (Homo sapiens); assay: Activity of human recombinant acid ceramidase expressed in baculovirus infected Sf9 cells assessed as hydrolysis at 20 uM after 150 mins by TLC-based fluorescence imaging; set-up: scale not given: the % may be the effect or the level left
Summary of the method: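 Micellar assay with insect-cell-expressed human aCDase in 200 mM sodium acetate pH 4.5, 200 mM NaCl, 0.1% Triton X-100. Substrate at 20 µM final, 150 min at 37 °C. Quenched with chloroform/methanol 2:1, organic layer separated on silica TLC. Spots imaged at ex 550/em 600 nm (Nile Red) or ex 430/em 550 nm (NBD). Percent cleavage taken from cleaved/(cleaved+uncleaved) fluorescence; mean ± SD, n=3.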

[4] = target: T1, Acid ceramidase (Homo sapiens); assay: Activity of human recombinant acid ceramidase expressed in baculovirus infected Sf9 cells assessed as hydrolysis at 80 uM after 150 mins by TLC-based fluorescence imaging in presence of B-13; summary of the method: as §1
Tachypleus tridentatus = assay: Activity of japanese horseshoe crab acid ceramidase after 30 mins by TLC-based fluorescence imaging
[5] = target: T1, Acid ceramidase (Homo sapiens); assay: Activity of human recombinant acid ceramidase expressed in baculovirus infected Sf9 cells assessed as hydrolysis at 55 uM after 150 mins by TLC-based fluorescence imaging in presence of DP-24a; summary of the method: as §1
[6] = target: T1, Acid ceramidase (Homo sapiens); assay: Activity of human recombinant acid ceramidase expressed in baculovirus infected Sf9 cells assessed as hydrolysis at 55 uM after 150 mins by TLC-based fluorescence imaging in presence of B-13; summary of the method: as §1
[7] = target: T1, Acid ceramidase (Homo sapiens); assay: Activity of human recombinant acid ceramidase expressed in baculovirus infected Sf9 cells assessed as hydrolysis at 160 uM after 150 mins by TLC-based fluorescence imaging in presence of B-13; summary of the method: as §1
[8] = target: T1, Acid ceramidase (Homo sapiens); assay: Activity of human recombinant acid ceramidase expressed in baculovirus infected Sf9 cells assessed as hydrolysis at 160 uM after 150 mins by TLC-based fluorescence imaging in presence of DP-24a; summary of the method: as §1

CCCCCCCCCCCCC/C=C/[C@@H](O)[C@H](CO)NC(=O)CCCCCCCCCCCOc1ccc2c(=O)cc3oc4cc(N(CC)CC)ccc4nc-3c2c1
Activity [1]: inactive | Activity [2]: 3.3% | Activity [3]: 6.1% | Activity [4]: inactive

CCCCCCCCCCCCC/C=C/[C@@H](O)[C@H](CO)NC(=O)CCCCCCCCCCCNc1ccc([N+](=O)[O-])c2nonc12
Activity [1]: inactive | Km (Tachypleus tridentatus): 59 µM | Vmax (Tachypleus tridentatus): 0.8 pmol/min | Activity [2]: 9.9% | Activity [3]: 9.9% | Activity [4]: inactive

CCCCCCCCCCCCCCCC(=O)N[C@@H](CO)[C@H](O)/C=C/CCCCCCCCCOc1ccc2c(=O)cc3oc4cc(N(CC)CC)ccc4nc-3c2c1
Activity [5]: inactive | Activity [6]: inactive | Activity [2]: 3.9% | Activity [3]: 6.3%

CCCCCCCCCCCCCCCC(=O)N[C@@H](CO)[C@H](O)/C=C/CCCCCCCCCNc1ccc([N+](=O)[O-])c2nonc12
Activity [7]: inactive | Activity [8]: inactive | Activity [2]: 6.2% | Activity [3]: 5.6%
